{
  "source": "paper PMC9305210",
  "about": "(British Journal of Clinical Pharmacology, 2022)",
  "key": {"Safety and tolerability": {"assay": "Safety and tolerability", "type": "in vivo, human", "settings": "for tolerability: 100‐400 mg/day for up to 14 days, healthy subjects; for TEAE leading to discontinuation: one subject", "method_in_brief": "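Randomized, double-blind, placebo-controlled; cohorts of 8 (6:2) healthy adults given oral solution daily for a planned 14 days after ≥8 h fast, confined on site days −3 to 15 plus 1 follow-up day. Monitoring covered AEs, physical examination, BMI, vital signs, ECG and clinical laboratory tests. Subjects with ≥1 treatment-emergent AE counted across all subjects receiving at least one dose.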"}, "[1]": {"type": "in vivo, human", "settings": "for half-life / AUC: human; for half-life / AUC / CL/F, mean (CV%): plasma; for half-life: oral; for AUC: po, AUCτ, mean (CV%), AUCτ = AUC24"}, "[2]": {"settings": "healthy subjects, cited from earlier work"}, "CH24H": {"test_system": "CH24H", "settings": "CH24H‐knockout mice vs wild‐type controls; cited from earlier work"}, "[3]": {"settings": "Soticlestat total, n = 30, listed as soticlestat"}},
  "note": "Like-named read-outs stand apart in the source and are kept apart here. Marks after values point to notes of the source that are not given here.",
  "data": [
    {"smiles": "O=C(c1cccnc1-c1ccncc1)N1CCC(O)(Cc2ccccc2)CC1", "note": "[Soticlestat, soticlestat]", "values": [
      {"measurement": "Number of subjects (%) with TEAEs: Not related", "setting": "Safety and tolerability; 400 mg QD, n = 6", "result": "1 (16.7)"},
      {"measurement": "Number of subjects (%) with TEAEs: Related", "setting": "Safety and tolerability; 400 mg QD, n = 6", "result": "4 (66.7)"},
      {"measurement": "Number of subjects (%) with TEAEs: Severe", "setting": "Safety and tolerability; 400 mg QD, n = 6", "result": 0},
      {"measurement": "Number of subjects (%): Deaths", "setting": "Safety and tolerability; 400 mg QD, n = 6", "result": 0},
      {"measurement": "Number of subjects (%) with SAEs", "setting": "Safety and tolerability; 600 mg QD, n = 6", "result": 0},
      {"measurement": "Number of subjects (%) with TEAEs", "setting": "Safety and tolerability; 600 mg QD, n = 6", "result": "3 (50.0)"},
      {"measurement": "Number of subjects (%) with TEAEs: Leading to discontinuation", "setting": "Safety and tolerability; 600 mg QD, n = 6", "result": "1 (16.7)"},
      {"measurement": "Number of subjects (%) with TEAEs: Mild", "setting": "Safety and tolerability; 600 mg QD, n = 6", "result": "2 (33.3)"},
      {"measurement": "Number of subjects (%) with TEAEs: Moderate", "setting": "Safety and tolerability; 600 mg QD, n = 6", "result": 0},
      {"measurement": "Number of subjects (%) with TEAEs: Not related", "setting": "Safety and tolerability; 600 mg QD, n = 6", "result": 0},
      {"measurement": "Number of subjects (%) with TEAEs: Related", "setting": "Safety and tolerability; 600 mg QD, n = 6", "result": "3 (50.0)"},
      {"measurement": "Number of subjects (%) with TEAEs: Severe", "setting": "Safety and tolerability; 600 mg QD, n = 6", "result": "1 (16.7)"},
      {"measurement": "Number of subjects (%): Deaths", "setting": "Safety and tolerability; 600 mg QD, n = 6", "result": 0},
      {"measurement": "tolerability", "setting": "Safety and tolerability", "result": "generally well tolerated"},
      {"measurement": "tolerability", "setting": "Safety and tolerability; listed as soticlestat", "result": "well tolerated in most healthy subjects up to 400 mg daily"},
      {"measurement": "Number of subjects (%) with SAEs", "setting": "Safety and tolerability; Soticlestat total, n = 30", "result": 0},
      {"measurement": "Number of subjects (%) with TEAEs", "setting": "Safety and tolerability; Soticlestat total, n = 30", "result": "14 (46.7)"},
      {"measurement": "Number of subjects (%) with TEAEs: Leading to discontinuation", "setting": "Safety and tolerability; Soticlestat total, n = 30", "result": "2 (6.7)"},
      {"measurement": "Number of subjects (%) with TEAEs: Mild", "setting": "Safety and tolerability; Soticlestat total, n = 30", "result": "12 (40.0)"},
      {"measurement": "Number of subjects (%) with TEAEs: Moderate", "setting": "Safety and tolerability; Soticlestat total, n = 30", "result": "1 (3.3)"},
      {"measurement": "Number of subjects (%) with TEAEs: Not related", "setting": "Safety and tolerability; Soticlestat total, n = 30", "result": "1 (3.3)"},
      {"measurement": "Number of subjects (%) with TEAEs: Related", "setting": "Safety and tolerability; Soticlestat total, n = 30", "result": "13 (43.3)"},
      {"measurement": "Number of subjects (%) with TEAEs: Severe", "setting": "Safety and tolerability; Soticlestat total, n = 30", "result": "1 (3.3)"},
      {"measurement": "Number of subjects (%): Deaths", "setting": "Safety and tolerability; Soticlestat total, n = 30", "result": 0},
      {"measurement": "Number of subjects (%) with TEAEs", "setting": "Safety and tolerability; [3]", "result": 14},
      {"measurement": "Number of subjects (%) with TEAEs: Related", "setting": "Safety and tolerability; [3]", "result": 13},
      {"measurement": "clinical laboratory (including hormones), vital signs, physical examination, eye examination or electrocardiographic findings", "setting": "Safety and tolerability; all doses", "result": "No clinically significant findings"},
      {"measurement": "liver function test results", "setting": "Safety and tolerability; all doses", "result": "No subjects had abnormal liver function test results"},
      {"measurement": "number of TEAE events considered related to soticlestat", "setting": "Safety and tolerability; all doses", "result": 31},
      {"measurement": "proportion of TEAEs transient and mild in intensity", "setting": "Safety and tolerability; all doses", "result": 91, "unit": "%"},
      {"measurement": "serious AEs", "setting": "Safety and tolerability; all doses", "result": "No serious AEs were reported"},
      {"measurement": "proportion of TEAEs transient and mild in intensity", "setting": "Safety and tolerability; all doses, listed as soticlestat", "result": "over 90%"},
      {"measurement": "outcome of TEAEs", "setting": "Safety and tolerability; before study exit on day 15", "result": "reversible and resolved without treatment"},
      {"measurement": "TEAE leading to discontinuation", "setting": "Safety and tolerability; 300 mg BID (cohort 3), study day 9", "result": "mild event of confusional state"},
      {"measurement": "TEAE leading to discontinuation", "setting": "Safety and tolerability; 600 mg QD (cohort 4), study day 10", "result": "severe event of acute psychosis"},
      {"measurement": "total number of TEAEs reported", "setting": "Safety and tolerability; subjects administered soticlestat, all doses", "result": 45},
      {"measurement": "increase in AUCτ at steady state (accumulation ratio based on AUC)", "setting": "[1]; 300 mg QD for 14 days", "result": "~1.42", "unit": "fold"},
      {"measurement": "increase in C max at steady state (day 14 vs day 1)", "setting": "[1]; 300 mg QD for 14 days", "result": "approximately 1.74 fold"},
      {"measurement": "accumulation ratio based on AUC", "setting": "[1]; 400 mg QD", "result": 1.20},
      {"measurement": "dose proportionality of steady‐state exposure", "setting": "[1]; 100‐400 mg QD, 14 days", "result": "slightly greater than dose‐proportional"},
      {"measurement": "increase in single‐dose mean AUC∞ over 6‐fold dose range", "setting": "[1]; day 1, 100‐600 mg", "result": 9.35, "unit": "fold"},
      {"measurement": "increase in single‐dose mean C max over 6‐fold dose range", "setting": "[1]; day 1, 100‐600 mg", "result": 6.55, "unit": "fold"},
      {"measurement": "time‐dependent effect of PK on repeat dosing", "setting": "[1]; day 1 vs day 14", "result": "not apparent"},
      {"measurement": "increase in mean AUCτ over 4‐fold dose range", "setting": "[1]; day 14, 100‐400 mg QD", "result": 6.12, "unit": "fold"},
      {"measurement": "increase in mean C max over 4‐fold dose range", "setting": "[1]; day 14, 100‐400 mg QD", "result": 6.08, "unit": "fold"},
      {"measurement": "half-life", "setting": "[1]; elimination half‐life, overall, as summarised in abstract", "result": "~240", "unit": "min"},
      {"measurement": "half-life", "setting": "[1]; mean half‐life, at 300 mg QD and 400 mg QD", "result": "~240", "unit": "min"},
      {"measurement": "half-life", "setting": "[1]; mean terminal elimination half‐life (t ½z), range across groups, day 1 and day 14, all doses", "result": "209 to 290", "unit": "min"},
      {"measurement": "AUC", "setting": "[1]; 100 mg, soticlestat 100 mg QD oral solution, day 1", "result": 446, "unit": "ng·h/mL"},
      {"measurement": "AUC", "setting": "[1]; 100 mg, soticlestat 100 mg QD oral solution, day 14", "result": 458, "unit": "ng·h/mL"},
      {"measurement": "AUC", "setting": "[1]; 300 mg, soticlestat 300 mg QD oral solution, day 1", "result": 2030, "unit": "ng·h/mL"},
      {"measurement": "AUC", "setting": "[1]; 300 mg, soticlestat 300 mg QD oral solution, day 14", "result": 2690, "unit": "ng·h/mL"},
      {"measurement": "AUC", "setting": "[1]; 400 mg, soticlestat 400 mg QD oral solution, day 1", "result": 2500, "unit": "ng·h/mL"},
      {"measurement": "AUC", "setting": "[1]; 400 mg, soticlestat 400 mg QD oral solution, day 14", "result": 2800, "unit": "ng·h/mL"},
      {"measurement": "AUC", "setting": "[1]; 600 mg, soticlestat 600 mg QD oral solution, day 1", "result": 4180, "unit": "ng·h/mL"},
      {"measurement": "exposure accumulation on day 14 compared with day 1", "setting": "[1]; once‐daily dosing of 100 or 400 mg for 14 days", "result": "did not appear to result in exposure accumulation"},
      {"measurement": "CL/F, mean (CV%)", "setting": "[1]; soticlestat 100 mg QD oral solution, day 1", "result": "248 (40.4) ^c L/h"},
      {"measurement": "CL/F, mean (CV%)", "setting": "[1]; soticlestat 100 mg QD oral solution, day 14", "result": "234 (29.6) L/h"},
      {"measurement": "CL/F, mean (CV%)", "setting": "[1]; soticlestat 300 mg BID oral solution, day 1 after first dose", "result": "232 (47.3) ^e L/h"},
      {"measurement": "CL/F, mean (CV%)", "setting": "[1]; soticlestat 300 mg QD oral solution, day 1", "result": "185 (47.6) L/h"},
      {"measurement": "CL/F, mean (CV%)", "setting": "[1]; soticlestat 300 mg QD oral solution, day 14", "result": "130 (43.9) L/h"},
      {"measurement": "CL/F, mean (CV%)", "setting": "[1]; soticlestat 400 mg QD oral solution, day 1", "result": "187 (38.8) L/h"},
      {"measurement": "CL/F, mean (CV%)", "setting": "[1]; soticlestat 400 mg QD oral solution, day 14", "result": "166 (44.4) L/h"},
      {"measurement": "CL/F, mean (CV%)", "setting": "[1]; soticlestat 600 mg QD oral solution, day 1", "result": "194 (57.5) L/h"},
      {"measurement": "dose proportionality of systemic exposure", "setting": "[1]; single doses of 100‐600 mg QD", "result": "slightly greater than dose‐proportional"},
      {"measurement": "tolerability of single doses", "setting": "[2]; doses up to 1350 mg", "result": "well tolerated"},
      {"measurement": "circulating levels of 24HC", "setting": "[2]; single rising doses", "result": "dose‐dependent reduction"},
      {"measurement": "soticlestat distribution in the brain", "setting": "CH24H", "result": "substantially lower level of soticlestat distribution in the brain than wild‐type controls"}
    ]}
  ]
}
